From ChEMBL document CHEMBL1128644, “(+/-)-(N-alkylamino)benzazepine analogs: novel dopamine D1 receptor antagonists” (J Med Chem, 1995) come the findings set out here.

One assay concerns the target D(1A) dopamine receptor (Rattus norvegicus, UniProt P18901).
In a further assay the target is D(2) dopamine receptor (Rattus norvegicus, UniProt P61169). Put plainly: Binding affinity against Dopamine receptor D2 from rat striatal membranes, using [3H]sulpiride as radioligand. The gist of the method:
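Rat (male Sprague–Dawley, 200–250 g) caudate putamen membranes, freshly prepared in 50 mM Tris pH 7.4 and washed by centrifugation. Incubation with 3 nM [³H]sulpiride (final) for 30 min at 37 °C, in triplicate. Nonspecific binding defined with 10 μM sulpiride. Filtration, scintillation counting, Ki by LIGAND; at least three determinations.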

Chain of D(1A) dopamine receptor (P18901 whole entry): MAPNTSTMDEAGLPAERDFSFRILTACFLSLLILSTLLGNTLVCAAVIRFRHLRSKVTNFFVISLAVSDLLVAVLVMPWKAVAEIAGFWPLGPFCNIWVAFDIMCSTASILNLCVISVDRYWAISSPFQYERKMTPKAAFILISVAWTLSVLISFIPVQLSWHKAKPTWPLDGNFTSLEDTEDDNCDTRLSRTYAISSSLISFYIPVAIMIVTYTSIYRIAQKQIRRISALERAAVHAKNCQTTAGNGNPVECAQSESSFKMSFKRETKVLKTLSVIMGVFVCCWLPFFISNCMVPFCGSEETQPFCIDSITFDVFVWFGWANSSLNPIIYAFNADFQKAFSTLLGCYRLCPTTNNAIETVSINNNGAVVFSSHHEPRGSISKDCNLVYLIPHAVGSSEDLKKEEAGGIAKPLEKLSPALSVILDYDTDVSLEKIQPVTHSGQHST
Chain of D(2) dopamine receptor (P61169 whole entry): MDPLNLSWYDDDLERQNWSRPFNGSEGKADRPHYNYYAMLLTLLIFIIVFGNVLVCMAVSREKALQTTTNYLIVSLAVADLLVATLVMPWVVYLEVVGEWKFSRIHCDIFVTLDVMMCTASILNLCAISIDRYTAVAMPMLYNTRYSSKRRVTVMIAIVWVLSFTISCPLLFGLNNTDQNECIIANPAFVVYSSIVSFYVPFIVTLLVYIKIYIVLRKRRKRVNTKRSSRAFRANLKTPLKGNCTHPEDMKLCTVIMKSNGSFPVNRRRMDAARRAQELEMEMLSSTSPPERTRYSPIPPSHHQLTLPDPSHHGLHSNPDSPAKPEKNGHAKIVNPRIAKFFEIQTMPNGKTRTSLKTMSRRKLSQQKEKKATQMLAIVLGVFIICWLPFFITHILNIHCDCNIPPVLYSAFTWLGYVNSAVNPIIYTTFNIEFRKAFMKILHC

As to `CNCCCCCCN1CCc2cc(Cl)c(O)cc2C(c2ccccc2)C1` (centres undefined), the values for the Ki on D(1A) dopamine receptor and at D(2) dopamine receptor were 75.7 nM and 3570 nM, respectively.
For `CN(C)CCCCCCN1CCc2cc(Cl)c(O)cc2C(c2ccccc2)C1` (centres undefined) the same measures were 49.3 nM and 3450 nM.
For `CN(C)CCCCN1CCc2cc(Cl)c(O)cc2C(c2ccccc2)C1` (centres undefined) the same measures were 811 nM and 4130 nM.
For `CCCCN1CCc2cc(Cl)c(O)cc2C(c2ccccc2)C1` (centres undefined) the same measures were 634 nM and 2360 nM.
For `COc1cc2c(cc1Cl)CCN(CCCCN(C)C)CC2c1ccccc1` (centres undefined), the Ki on D(1A) dopamine receptor was above 10000 nM; at D(2) dopamine receptor, 9150 nM.
On to `COc1cc2c(cc1OC)C(c1ccccc1)CN(CCCCN(C)C)CC2` (centres undefined), for which the Ki at D(1A) dopamine receptor and at D(2) dopamine receptor was above 10000 nM throughout.
Turning to `NCCCCN1CCc2cc(Cl)c(O)cc2C(c2ccccc2)C1` (centres undefined), the Ki stood at 75 nM at D(1A) dopamine receptor and 4280 nM at D(2) dopamine receptor.
The like results for `CN(C)CCCCN1CCc2cc(Br)c(O)cc2C(c2ccccc2)C1` (centres undefined) were, in that order, 1490 nM and above 10000 nM.
`COc1cc2c(cc1Br)CCN(CCCCN(C)C)CC2c1ccccc1` (centres undefined): the Ki was above 10000 nM at D(1A) dopamine receptor and 2490 nM at D(2) dopamine receptor.
Turning to `CN(C)CCCCN1CCc2cc(O)c(O)cc2C(c2ccccc2)C1` (centres undefined), the Ki on D(1A) dopamine receptor is 4820 nM; on D(2) dopamine receptor it was above 10000 nM.
As to `O=CNCCCCCCN1CCc2cc(Cl)c(O)cc2C(c2ccccc2)C1` (centres undefined), the Ki worked out at 553 nM at D(1A) dopamine receptor and 2030 nM at D(2) dopamine receptor.
Take `NCCCCCCN1CCc2cc(Cl)c(O)cc2C(c2ccccc2)C1` (centres undefined): the figures for the Ki at D(1A) dopamine receptor and on D(2) dopamine receptor were 321 nM and 2490 nM, respectively.
On D(1A) dopamine receptor, `BC#N.CN(C)CCCCCCN1CCc2cc(Cl)c(O)cc2C(c2ccccc2)C1` (centres undefined) yielded a Ki of 142 nM.
Take `NCCCC(=O)N1CCc2cc(Cl)c(O)cc2C(c2ccccc2)C1` (centres undefined): the Ki on D(1A) dopamine receptor was 607 nM; at D(2) dopamine receptor it was 7410 nM.
With `CNCCCCN1CCc2cc(Cl)c(O)cc2C(c2ccccc2)C1` (centres undefined), the inhibition constant Ki on D(1A) dopamine receptor is 106 nM; on D(2) dopamine receptor, above 10000 nM.

The Ki is the dissociation constant of the complex between target and ligand, obtained from inhibition or displacement. Read a high Ki as weaker binding.
